ChEMBL document CHEMBL1629439, “High-throughput identification of antibacterials against methicillin-resistant Staphylococcus aureus (MRSA) and the transglycosylase” (Bioorg Med Chem, 2010)
≈ marks a conversion by molar mass, not a printed value.

Key:
[1] = tested on: Stenotrophomonas maltophilia; assay: Antimicrobial activity against Stenotrophomonas maltophilia ATCC 13637 after 18 to 24 hrs by alamar blue assay; type: functional; conditions: Stenotrophomonas maltophilia, ATCC 13637; read-out: MIC
Outline: (§1)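 Broth microdilution per NCCLS in Mueller-Hinton broth, 8-point twofold dilutions, 384-well format. Exponential-phase cells at 5 × 10^5 cells/ml incubated with compound 18–24 h at 37 °C, then 20% Alamar blue added and fluorescence read. MIC90 taken as the lowest concentration preventing at least 90% bacterial growth.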

[2] = tested on: Acinetobacter baumannii; assay: Antimicrobial activity against Acinetobacter baumannii ATCC 49139 after 18 to 24 hrs by alamar blue assay; type: functional; conditions: Acinetobacter baumannii, ATCC 49139; read-out: MIC; outline: as §1
[3] = tested on: Escherichia coli; assay: Antimicrobial activity against Escherichia coli ATCC […] after 18 to 24 hrs by alamar blue assay; type: functional; conditions: Escherichia coli; read-out: MIC; outline: as §1
[4] = tested on: Staphylococcus aureus; assay: Antimicrobial activity against methicillin-resistant Staphylococcus aureus isolate NTUH4722 after 18 to 24 hrs by alamar blue assay; type: functional
Outline: (§2)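 Broth microdilution per NCCLS standard, Mueller-Hinton broth, 8-point twofold dilutions; exponentially growing cells at 5 10^5 cells/ml with compound, 18–24 h at 37 C; 20% Alamar blue added, fluorescence read; MIC90 taken as lowest concentration preventing at least 90% growth.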

[5] = tested on: Staphylococcus aureus; assay: Antimicrobial activity against methicillin-resistant Staphylococcus aureus ATCC 33592 after 18 to 24 hrs by alamar blue assay; type: functional; conditions: Staphylococcus aureus, ATCC 33592; read-out: MIC; outline: as §2
[6] = tested on: Mycolicibacterium smegmatis; assay: Antimicrobial activity against Mycobacterium smegmatis BCRC 11565 after 18 to 24 hrs by alamar blue assay; type: functional; conditions: Mycolicibacterium smegmatis, BCRC 11565; read-out: MIC; outline: as §1
[7] = tested on: Staphylococcus aureus; assay: Antimicrobial activity against Staphylococcus aureus ATCC 29213 after 18 to 24 hrs by alamar blue assay
[8] = tested on: Serratia marcescens; assay: Antimicrobial activity against Serratia marcescens ATCC 14756 after 18 to 24 hrs by alamar blue assay; type: functional; conditions: Serratia marcescens, ATCC 14756; read-out: MIC; outline: as §1
[9] = tested on: Staphylococcus aureus; assay: Antimicrobial activity against oxacillin- and methicillin-resistant Staphylococcus aureus isolate Sa-OXA-R2 after 18 to 24 hrs by alamar blue assay; type: functional; outline: as §2
[10] = tested on: Bacillus subtilis; assay: Antimicrobial activity against Bacillus subtilis ATCC 23857 after 18 to 24 hrs by alamar blue assay; type: functional; outline: as §1
[11] = tested on: Pseudomonas aeruginosa; assay: Antimicrobial activity against Pseudomonas aeruginosa ATCC 25619 after 18 to 24 hrs by alamar blue assay; type: functional; conditions: Pseudomonas aeruginosa, ATCC 25619; read-out: MIC; outline: as §1

| SMILES | MIC [1] | MIC [2] | MIC [3] | MIC [4] | MIC [5] | MIC [6] | MIC [7] | MIC [8] | MIC [9] | MIC [10] | MIC [11] |
| --- | --- | --- | --- | --- | --- | --- | --- | --- | --- | --- | --- |
| Cc1c(CC(=O)N2CCC(C(=O)O)(c3ccccc3)CC2)c(=O)oc2c(C)c3occ(-c4ccc(Cl)cc4)c3cc12 | > 256 µg/mL | > 256 µg/mL | > 256 µg/mL | 2.5 µg/mL (≈ 4.39 µM) | 2.5 µg/mL (≈ 4.39 µM) | 1 µg/mL (≈ 1.75 µM) | 2.5 µg/mL (≈ 4.39 µM) | > 256 µg/mL | 2.5 µg/mL (≈ 4.39 µM) | > 64 µg/mL | > 256 µg/mL |
| O=C1c2cc([N+](=O)[O-])cc3cc([N+](=O)[O-])cc(c23)C(=O)N1c1cccc2ccccc12 | > 256 µg/mL | > 256 µg/mL | > 256 µg/mL | 0.125 µg/mL (≈ 0.302 µM) | 2.5 µg/mL (≈ 6.05 µM) | 4 µg/mL (≈ 9.68 µM) | 1.25 µg/mL (≈ 3.02 µM) | > 256 µg/mL | 0.125 µg/mL (≈ 0.302 µM) | 4 µg/mL (≈ 9.68 µM) | > 256 µg/mL |
| O=C1c2cccc3cccc(c23)C(=O)N1CCN1CCN(CCc2ccccc2)CC1 | > 256 µg/mL | > 256 µg/mL | > 256 µg/mL | 16 µg/mL (≈ 38.7 µM) | 1 µg/mL (≈ 2.42 µM) | 4 µg/mL (≈ 9.67 µM) | 1 µg/mL (≈ 2.42 µM) | > 256 µg/mL | 0.5 µg/mL (≈ 1.21 µM) | 4 µg/mL (≈ 9.67 µM) | > 256 µg/mL |
| Cc1c(CC(=O)NCCC(=O)O)c(=O)oc2c(C)c3occ(-c4ccc(Cl)cc4)c3cc12 | > 256 µg/mL | > 256 µg/mL | > 256 µg/mL | 2.5 µg/mL (≈ 5.51 µM) | 1.25 µg/mL (≈ 2.75 µM) | 1 µg/mL (≈ 2.2 µM) | 2.5 µg/mL (≈ 5.51 µM) | > 256 µg/mL | 2.5 µg/mL (≈ 5.51 µM) | > 64 µg/mL | > 256 µg/mL |
| Cc1ccccc1NS(=O)(=O)c1ccc2c(c1)NC(=O)C(C)S2 (configuration not stated) | > 256 µg/mL | > 256 µg/mL | > 256 µg/mL | 1.2 µg/mL (≈ 3.44 µM) | 1.2 µg/mL (≈ 3.44 µM) | > 64 µg/mL | 1.2 µg/mL (≈ 3.44 µM) | > 256 µg/mL | 1.2 µg/mL (≈ 3.44 µM) | < 0.03 µg/mL | > 256 µg/mL |
| Cc1ccc(NS(=O)(=O)c2ccc3c(c2)NCC(C)C(=O)S3)c(C)c1 (configuration not stated) | > 256 µg/mL | > 256 µg/mL | > 256 µg/mL | 16 µg/mL (≈ 42.5 µM) | 2 µg/mL (≈ 5.31 µM) | > 64 µg/mL | 2 µg/mL (≈ 5.31 µM) | > 256 µg/mL | > 64 µg/mL | < 0.03 µg/mL | > 256 µg/mL |
| CCN1C(=O)/C(=C/c2ccc([N+](=O)[O-])o2)SC1=S | > 256 µg/mL | > 256 µg/mL | 16 µg/mL (≈ 56.3 µM) | 0.125 µg/mL (≈ 0.44 µM) | 0.5 µg/mL (≈ 1.76 µM) | 1 µg/mL (≈ 3.52 µM) | 0.5 µg/mL (≈ 1.76 µM) | > 256 µg/mL | 0.25 µg/mL (≈ 0.879 µM) | < 0.03 µg/mL | 2 µg/mL (≈ 7.03 µM) |
| O=C(Nc1nnc(-c2ccc(F)cc2)o1)c1cccc(Br)c1 | > 256 µg/mL | > 256 µg/mL | > 256 µg/mL | 1 µg/mL (≈ 2.76 µM) | 0.5 µg/mL (≈ 1.38 µM) | 0.5 µg/mL (≈ 1.38 µM) | 2 µg/mL (≈ 5.52 µM) | > 256 µg/mL | 1 µg/mL (≈ 2.76 µM) | 0.5 µg/mL (≈ 1.38 µM) | > 256 µg/mL |
| O=C(Nc1ccc(Cl)cc1)c1cc(Br)cc(Br)c1O | 16 µg/mL (≈ 39.5 µM) | 16 µg/mL (≈ 39.5 µM) | 8 µg/mL (≈ 19.7 µM) | 1 µg/mL (≈ 2.47 µM) | 4 µg/mL (≈ 9.87 µM) | 0.5 µg/mL (≈ 1.23 µM) | 1 µg/mL (≈ 2.47 µM) | 16 µg/mL (≈ 39.5 µM) | 1 µg/mL (≈ 2.47 µM) | < 0.03 µg/mL | 16 µg/mL (≈ 39.5 µM) |
| Cc1cccc(NS(=O)(=O)c2ccc3c(c2)NC(=O)C(C)S3)c1C (configuration not stated) | > 256 µg/mL | > 256 µg/mL | > 256 µg/mL | 16 µg/mL (≈ 44.1 µM) | 64 µg/mL (≈ 177 µM) | > 64 µg/mL | 2 µg/mL (≈ 5.52 µM) | > 256 µg/mL | 16 µg/mL (≈ 44.1 µM) | < 0.03 µg/mL | > 256 µg/mL |
| O=C(Nc1nnc(-c2ccc(Cl)cc2)o1)c1cccc(Br)c1 | > 256 µg/mL | > 256 µg/mL | > 256 µg/mL | 2 µg/mL (≈ 5.28 µM) | 0.5 µg/mL (≈ 1.32 µM) | 0.5 µg/mL (≈ 1.32 µM) | 0.5 µg/mL (≈ 1.32 µM) | > 256 µg/mL | 2 µg/mL (≈ 5.28 µM) | 0.5 µg/mL (≈ 1.32 µM) | > 256 µg/mL |
| Cc1c(CC(=O)N2CCC[C@H]2C(=O)O)c(=O)oc2c(C)c3occ(-c4ccc(F)cc4)c3cc12 | > 256 µg/mL | > 256 µg/mL | > 256 µg/mL | 0.6 µg/mL (≈ 1.29 µM) | 1.25 µg/mL (≈ 2.7 µM) | 1 µg/mL (≈ 2.16 µM) | 0.6 µg/mL (≈ 1.29 µM) | > 256 µg/mL | 0.6 µg/mL (≈ 1.29 µM) | > 64 µg/mL | > 256 µg/mL |
| Cc1c(CC(=O)NCCCC(=O)O)c(=O)oc2c(C)c3occ(-c4ccc(Cl)cc4)c3cc12 | > 256 µg/mL | > 256 µg/mL | > 256 µg/mL | 2.5 µg/mL (≈ 5.34 µM) | 2.5 µg/mL (≈ 5.34 µM) | 1 µg/mL (≈ 2.14 µM) | 2.5 µg/mL (≈ 5.34 µM) | > 256 µg/mL | 2.5 µg/mL (≈ 5.34 µM) | > 64 µg/mL | > 256 µg/mL |
| O=C(Nc1nnc(-c2cccc(Br)c2)o1)c1ccc(F)cc1 | > 256 µg/mL | > 256 µg/mL | > 256 µg/mL | 1.5 µg/mL (≈ 4.14 µM) | 1.5 µg/mL (≈ 4.14 µM) | 0.5 µg/mL (≈ 1.38 µM) | 3 µg/mL (≈ 8.28 µM) | > 256 µg/mL | 1.5 µg/mL (≈ 4.14 µM) | 0.5 µg/mL (≈ 1.38 µM) | > 256 µg/mL |
| CCCc1ccc(C)c(Oc2ccc(Cl)cc2NC(=O)c2cc(Cl)cc(Br)c2O)c1 | 16 µg/mL (≈ 31.4 µM) | 16 µg/mL (≈ 31.4 µM) | 8 µg/mL (≈ 15.7 µM) | 0.06 µg/mL (≈ 0.118 µM) | 0.125 µg/mL (≈ 0.245 µM) | 0.5 µg/mL (≈ 0.982 µM) | 0.25 µg/mL (≈ 0.491 µM) | 16 µg/mL (≈ 31.4 µM) | 0.06 µg/mL (≈ 0.118 µM) | < 0.03 µg/mL | 16 µg/mL (≈ 31.4 µM) |
| Cc1c(CC(=O)N[C@@H](C(=O)O)c2ccccc2)c(=O)oc2c(C)c3occ(-c4ccc(Cl)cc4)c3cc12 | > 256 µg/mL | > 256 µg/mL | > 256 µg/mL | 2.5 µg/mL (≈ 4.85 µM) | 2.5 µg/mL (≈ 4.85 µM) | 1 µg/mL (≈ 1.94 µM) | 2.5 µg/mL (≈ 4.85 µM) | > 256 µg/mL | 2.5 µg/mL (≈ 4.85 µM) | > 64 µg/mL | > 256 µg/mL |
| CSC[C@H](NC(=O)Cc1c(C)c2cc3c(-c4ccc(Cl)cc4)coc3c(C)c2oc1=O)C(=O)O | > 256 µg/mL | > 256 µg/mL | > 256 µg/mL | 2.5 µg/mL (≈ 5 µM) | 1.25 µg/mL (≈ 2.5 µM) | 1 µg/mL (≈ 2 µM) | 2.5 µg/mL (≈ 5 µM) | > 256 µg/mL | 2.5 µg/mL (≈ 5 µM) | > 64 µg/mL | > 256 µg/mL |
